Data from the array DNA melting data of Ke et al. (doi:10.1101/2024.01.08.574731).

Assays:
[1] = folding enthalpy; higher = less favourable; fluorescence melt of hairpins on a sequencing array, two-state fit; conditions: sodium 0.088 M
In short: (§1)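 Melting temperature and folding enthalpy were derived from bootstrapped two-state fits. The fitted temperatures were raised by 9.35 °C to agree with UV melts, and four replicates were combined by inverse variance. The underlying data were Cy3 fluorescence images of library hairpins, with annealed Cy3 and quencher oligos, on a sequenced MiSeq flow cell in 50 mM Na-HEPES pH 8.0, 25 mM NaCl, taken in 2.5 °C steps up to 60 °C, normalised to pre-quench Cy3 and to control constructs.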

[2] = melting temperature; fluorescence melt of hairpins on a sequencing array, two-state fit, raised by 9.35 °C to match UV melts; conditions: sodium 0.088 M
In short: as §1

| Sequence | folding enthalpy [1] | Tm [2] |
| --- | --- | --- |
| GCCTATGGAAACATAGAC (.(((((....))))).) | -17.4 kcal/mol | 32.6 °C |
| GCCTATGGAAACGTAGGC (((((.(....).))))) | -39.8 kcal/mol | 51.1 °C |
| GCCTATTCGAAAGAAGGC (((..(((....)))))) | -20.6 kcal/mol | 38.2 °C |
| GCCTCAGGAAACTGAAGC ((.((((....)))).)) | -24.9 kcal/mol | 36.3 °C |
| GCCTCAGGAAACTGAGAC (.(((((....))))).) | -20.8 kcal/mol | 38.4 °C |
| GCCTCAGGAAACTGGGGC (((.(((....))).))) | -41.9 kcal/mol | 56 °C |
| GCCTCCGAAAGGAATGGC ((((((....)))..))) | -23 kcal/mol | 49.9 °C |
| GCCTCCGAAAGGAGTGGC ((((((....)))..))) | -17.1 kcal/mol | 50.3 °C |
| GCCTCCGAAAGGATGGC ((((((....))).))) | -36.6 kcal/mol | 57 °C |
| GCCTCGCGAAAGCATGGC (((..((....))..))) | -18.4 kcal/mol | 53.3 °C |
| GCCTCGCGAAAGCCACGC ((.(.((....)).).)) | -6.05 kcal/mol | 20.5 °C |
| GCCTCGCGAAAGCGACGC ((.((((....)))).)) | -16.5 kcal/mol | 52.6 °C |
| GCCTCGCGAAAGCGATGC ((.((((....)))).)) | -16.7 kcal/mol | 58.2 °C |
| GCCTCGCGAAAGCTAAGC ((.(.((....)).).)) | -6.03 kcal/mol | 25.6 °C |
| GCCTCGCGAAAGCTACGC ((.(.((....)).).)) | -5.87 kcal/mol | 20 °C |
| GCCTCGCGAAAGCTTGGC (((..((....))..))) | -25.5 kcal/mol | 51.4 °C |
| GCCTCGGGAAACCGGGGC (((.(((....))).))) | -36.4 kcal/mol | 66.3 °C |
| GCCTCTGGAAACAGAAGC ((.((((....)))).)) | -24.2 kcal/mol | 35.6 °C |
| GCCTCTTCGAAAGAAGGC (((..(((....)))))) | -14.8 kcal/mol | 39.4 °C |
| GCCTGAGAAATCAGGC ((((((....)))))) | -39.2 kcal/mol | 62.5 °C |
| GCCTGAGGAAACTTAGGC ((((.((....)).)))) | -31.2 kcal/mol | 48.8 °C |
| GCCTGCCCGAAAGGGGGC (((..(((....)))))) | -12.6 kcal/mol | 58.1 °C |
| GCCTGCGGAAACGCAGAC (.(((((....))))).) | -12.1 kcal/mol | 50 °C |
| GCCTGGAAACAGGC (((((....))))) | -27.1 kcal/mol | 63.4 °C |

| Sequence | folding enthalpy [1] | Tm [2] |
| --- | --- | --- |
| GCCTGGCGAAAGCAATGC ((.(.((....)).).)) | -7.84 kcal/mol | 26.9 °C |
| GCCTGGCGAAAGCCCAGC ((..(((....)))..)) | -10.9 kcal/mol | 47.3 °C |
| GCCTGGCGAAAGCCTCGC ((..(((....)))..)) | -9.28 kcal/mol | 45.3 °C |
| GCCTGGGCGAAAGCCGGC (((..(((....)))))) | -23.7 kcal/mol | 55.2 °C |
| GCCTGGGGAAACTCGGGC (((.(.(....).).))) | -31.8 kcal/mol | 46.7 °C |
| GCCTGGTCGAAAGACGGC (((..(((....)))))) | -25.3 kcal/mol | 52.2 °C |
| GCCTGTCGAAAGACCGGC (((.(((....))).))) | -39.5 kcal/mol | 55.8 °C |
| GCCTGTCGAAAGACGGC (((.(((....)))))) | -31.2 kcal/mol | 56.5 °C |
| GCCTGTGCGAAAGCAGGC (((..(((....)))))) | -26.6 kcal/mol | 56.5 °C |
| GCCTGTGGAAACGCAGGC (((((.(....).))))) | -38 kcal/mol | 59.9 °C |
| GCCTGTGGAAACGTAGGC ((((..(....)..)))) | -28 kcal/mol | 48.2 °C |
| GCCTTACGAAAGTACGGC (((.(((....))).))) | -46.5 kcal/mol | 52.2 °C |
| GCCTTAGGAAACTAAGAC (.(((((....))))).) | -13.8 kcal/mol | 30.1 °C |
| GCCTTCGAAAGAAAGGC ((((((....))).))) | -30.3 kcal/mol | 54 °C |
| GCCTTCGAAAGAACTGGC ((((((....)))..))) | -21.9 kcal/mol | 35.7 °C |
| GCCTTCGAAAGAAGCGGC ((((((....)))..))) | -18.1 kcal/mol | 47.2 °C |
| GCCTTCGAAAGAAGGGGC ((((((....)))..))) | -17.8 kcal/mol | 53.8 °C |
| GCCTTCGGAAACGAGGGC (((.(((....))).))) | -33.6 kcal/mol | 56.7 °C |
| GCCTTCTCGAAAGAGGGC (((..(((....)))))) | -23.8 kcal/mol | 44.3 °C |
| GCCTTGCGAAAGCAAAGC ((.((((....)))).)) | -14.9 kcal/mol | 55.9 °C |
| GCCTTGCGAAAGCAACGC ((.((((....)))).)) | -14.3 kcal/mol | 54.7 °C |
| GCCTTGCGAAAGCAATGC ((.((((....)))).)) | -17.4 kcal/mol | 56.9 °C |
| GCCTTGCGAAAGCACAGC ((..(((....)))..)) | -7.49 kcal/mol | 45.1 °C |
| GCCTTGCGAAAGCACGGC (((.(((....))).))) | -49.4 kcal/mol | 57.8 °C |

| Sequence | folding enthalpy [1] | Tm [2] |
| --- | --- | --- |
| GCCTTGCGAAAGCATGGC (((.(((....))).))) | -44.8 kcal/mol | 62.1 °C |
| GCCTTGCGAAAGCGTGGC (((..((....))..))) | -22.8 kcal/mol | 60.3 °C |
| GCCTTGCGAAAGCTATGC ((.(.((....)).).)) | -8.48 kcal/mol | 44.5 °C |
| GCCTTGGCGAAAGCCGGC (((..(((....)))))) | -12.9 kcal/mol | 56.9 °C |
| GCCTTTCGAAAGAACGGC (((.(((....))).))) | -39.5 kcal/mol | 48.8 °C |
| GCCTTTGGAAACAAAAGC ((.((((....)))).)) | -12.2 kcal/mol | 29.3 °C |
| GCCTTTGGAAACAAAGAC (.(((((....))))).) | -21.9 kcal/mol | 34.7 °C |
| GCCTTTGGAAACAAAGGC (((((((....))))))) | -38.4 kcal/mol | 66.7 °C |
| GCGAAAATCGC ((((...)))) | -14.1 kcal/mol | 45 °C |
| GCGAAACATCGC ((((....)))) | -21.5 kcal/mol | 48.7 °C |
| GCGAAACGAAAGTTACGC (((.(((....))).))) | -40.1 kcal/mol | 58.6 °C |
| GCGAAACGAAAGTTCGC (((.(((....)))))) | -32.9 kcal/mol | 62.7 °C |
| GCGAAACGAAAGTTGCGC (((.(((....))).))) | -35.8 kcal/mol | 65.7 °C |
| GCGAAAGGAAACTCTCGC ((((.((....)).)))) | -28.1 kcal/mol | 38.3 °C |
| GCGAAAGGAAACTTTCAC (.(((((....))))).) | -19.1 kcal/mol | 32.6 °C |
| GCGAAAGGAAACTTTCGC (((((((....))))))) | -44.2 kcal/mol | 64.6 °C |
| GCGAAAGGAAACTTTTGC ((.((((....)))).)) | -32.1 kcal/mol | 45.9 °C |
| GCGAACAATCGC ((((....)))) | -18.3 kcal/mol | 39.9 °C |
| GCGAACAGTCGC ((((....)))) | -16.4 kcal/mol | 42.1 °C |
| GCGAACATCGC ((((...)))) | -17.1 kcal/mol | 45.6 °C |
| GCGAACATTCGC ((((....)))) | -21.4 kcal/mol | 48.2 °C |
| GCGAACCTTCGC ((((....)))) | -24.2 kcal/mol | 50.3 °C |
| GCGAACGAAAGTTAGCGC ((((((....)))..))) | -31 kcal/mol | 55.8 °C |
| GCGAACGAAAGTTTCCGC ((((((....)))..))) | -21.1 kcal/mol | 36.2 °C |

| Sequence | folding enthalpy [1] | Tm [2] |
| --- | --- | --- |
| GCGAACGGAAACATCCGC (((.(.(....).).))) | -7.45 kcal/mol | 20.9 °C |
| GCGAACTTTCGC ((((....)))) | -20 kcal/mol | 51.1 °C |
| GCGAAGATTCGC ((((....)))) | -21.8 kcal/mol | 49 °C |
| GCGAAGCGAAAGCCTAGC ((.(.((....)).).)) | -7.6 kcal/mol | 40.2 °C |
| GCGAAGCGAAAGCCTTGC ((.(.((....)).).)) | -7.85 kcal/mol | 36.3 °C |
| GCGAAGCGAAAGCTGCGC (((.(((....))).))) | -23.6 kcal/mol | 67.7 °C |
| GCGAAGCGAAAGCTTAGC ((.((((....)))).)) | -16.1 kcal/mol | 56 °C |
| GCGAAGGAAACTTCGC ((((((....)))))) | -34.8 kcal/mol | 63.7 °C |
| GCGAAGGGTCGC ((((....)))) | -12.1 kcal/mol | 48.2 °C |
| GCGAATATCGC ((((...)))) | -16.6 kcal/mol | 46.5 °C |
| GCGAATCATCGC ((((....)))) | -23.6 kcal/mol | 47.6 °C |
| GCGAATCGAAAGATCCGC (((.(((....))).))) | -47 kcal/mol | 52.3 °C |
| GCGAATGAAAATTCGC ((((((....)))))) | -36.3 kcal/mol | 65 °C |
| GCGAATGGAAACACTCGC ((((.((....)).)))) | -35.2 kcal/mol | 46.2 °C |
| GCGAATGGAAACGTTTGC ((.((.(....).)).)) | -30.7 kcal/mol | 36 °C |
| GCGAATTTTCGC ((((....)))) | -29.5 kcal/mol | 53.2 °C |
| GCGACAACTCGC ((((....)))) | -21.2 kcal/mol | 41.7 °C |
| GCGACACGAAAGTGCCGC (((.(((....))).))) | -38.8 kcal/mol | 64.3 °C |
| GCGACACTTCGC ((((....)))) | -26.7 kcal/mol | 52.1 °C |
| GCGACAGGAAACTGTTGC ((.((((....)))).)) | -34.4 kcal/mol | 54.9 °C |
| GCGACAGGTCGC ((((....)))) | -27.1 kcal/mol | 56.2 °C |
| GCGACAGTCGC ((((...)))) | -27.8 kcal/mol | 46.7 °C |
